GPR7 antagonist – blocks human GPR7 receptor signaling | P48145 | GPR7-expressing cells, fluorescence antagonist assay | inhibition, % at 4.4 µM | 1.1% of 290,000 active | AID 1861; in the data active means inhibition above about 16%, passing the limit was not always enough;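 further: cells stimulated with the agonist NPW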
TAAR1 antag – antagonists of human TAAR1; inhibition, % at 3 µM; 1.5% of 360,000 active; CHO RD-HGA16 TAAR1, Fluo-8 calcium fluorescence, antagonist;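 active means inhibition above a per-plate cutoff, the mean inhibition of test compounds on that plate plus 3 SD, cut at about 49% in these data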
Target sequence (Q96RJ0 whole entry, looked up): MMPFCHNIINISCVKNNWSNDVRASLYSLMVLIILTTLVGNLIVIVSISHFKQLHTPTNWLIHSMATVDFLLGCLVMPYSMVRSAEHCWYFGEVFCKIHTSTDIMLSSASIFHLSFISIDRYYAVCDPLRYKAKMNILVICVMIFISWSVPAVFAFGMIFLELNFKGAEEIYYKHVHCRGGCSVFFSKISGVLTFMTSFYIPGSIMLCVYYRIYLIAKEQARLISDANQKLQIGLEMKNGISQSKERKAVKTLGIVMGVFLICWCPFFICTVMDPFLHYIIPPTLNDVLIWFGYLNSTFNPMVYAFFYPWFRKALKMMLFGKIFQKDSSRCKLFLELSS
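System: RD-HGA16 CHO cells with stable hTAAR1 and Gα16 | Probe or stimulus: EC80 β-phenethylamine stimulus | Dosing: 3 µM, single point | Times: Dye loading 75 min at 37 °C, then 30 min room temperature | Measured by: Fluo-8 calcium-sensitive fluorescence | Read-out basis: % inhibition of agonist calcium response | Replicates: n of 1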
CHO parental Ca – counter-screen for OX1R antagonists: effect in parental CHO cells; parental CHO-K1, ATP-induced calcium, Fluo-8 fluorescence; inhibition, % at 5.6 µM; 0.63% of 330,000 active; AID 463079;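 active means inhibition above that plate's mean sample inhibition plus 3 SD, cut at about 26% in these data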
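test system = CHO parental line | reagent = ATP stimulus | measured by = intracellular calcium via Fluo-8 no-wash fluorescent dye | control set = ATP and no-ATP DMSO wells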
TAAR1 ag – human TAAR1 agonism; Q96RJ0; CHO RD-HGA16 TAAR1, Fluo-8 calcium fluorescence; vehicle wells 0%, saturating PEA agonist 100%; activation, % at 3 µM; 0.99% of 360,000 active; AID 624467;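 active means activation above the mean activation of all test compounds in the run plus 3 SD, cut at about 38% in these data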
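Test system: RD-HGA16 (CHO) cells co-expressing Gα16 and hTAAR1 | Doses: Single dose, 3 µM | Schedule: 17-24 h seeding, 75 min 37 °C dye, 30 min RT | Evaluation: % activation from peak over basal fluorescence ratio, DMSO-to-PEA scaled | Technique: Kinetic Fluo-8 calcium fluorescence | Benchmarks: Low control DMSO, high control PEA (EC100)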
OX1R antag-1 – antagonists of human orexin 1 receptor | CHO/OX1R cells, Fluo-8 calcium fluorescence, orexin A | O43613 | 0.43% of 330,000 active | inhibition, % at 5 µM;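 active means inhibition above its plate's threshold, mean inhibition of all tested compounds on the plate plus 3 SD, cut at about 37% in these data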
Target sequence (O43613 whole entry, looked up): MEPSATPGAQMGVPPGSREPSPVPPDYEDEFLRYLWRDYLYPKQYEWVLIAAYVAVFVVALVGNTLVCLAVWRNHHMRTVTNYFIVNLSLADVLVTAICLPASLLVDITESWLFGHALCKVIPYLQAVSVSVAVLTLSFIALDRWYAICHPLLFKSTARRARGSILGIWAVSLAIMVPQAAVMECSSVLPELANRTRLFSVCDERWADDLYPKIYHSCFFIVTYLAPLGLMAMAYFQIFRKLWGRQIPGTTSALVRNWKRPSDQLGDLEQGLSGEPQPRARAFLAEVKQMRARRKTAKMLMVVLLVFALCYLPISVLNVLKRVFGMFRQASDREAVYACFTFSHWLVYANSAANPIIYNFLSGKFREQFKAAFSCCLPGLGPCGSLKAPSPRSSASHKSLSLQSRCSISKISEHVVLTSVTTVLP
OX1R antag-2 – blocks the human orexin 1 receptor; OX1R-expressing cells, FRET antagonist read-out; inhibition, % at 6.6 µM; 1.8% of 330,000 active; AID 485270; in the data active means inhibition mostly above about 38%, no sharp cut-off; inactive means mostly below about 40%
Each line names hits and unclear results; the compound was inactive in the other large screens. The list is not random: actives were taken first. Their share in the collection is about 4.6%.

COc1ccc(Cl)cc1NC(=O)NCC1CCN(Cc2cc(C)ccc2C)CC1	none
CN1CCC(N(C)CC(=O)Nc2ccc3c(c2)OC(F)(F)O3)CC1	none
O=C(Nc1ccc2nc(-c3cccs3)c(-c3cccs3)nc2c1)NC1CC1	OX1R antag-2 58
COC(=O)[C@]12C[C@H](CC(=O)N3CCN(C(=O)C4CC4)CC3)C(=O)N(Cc3ccccc3)C1=C[C@H](C1CCCC1)O[C@@H]2C	none (no result: GPR7 antagonist, CHO parental Ca, OX1R antag-1, OX1R antag-2)
CCN(CCOC(=O)Nc1ccc(Cl)cc1)C(=O)Nc1ccc(Cl)cc1	none (no result: GPR7 antagonist, CHO parental Ca, OX1R antag-1, OX1R antag-2)
C[C@H](CO)N1C[C@H](C)[C@@H](CN(C)C(=O)c2ccc3ccn(C)c3c2)OCc2cn(nn2)CCCC1=O	none (no result: GPR7 antagonist, CHO parental Ca, OX1R antag-1, OX1R antag-2)
COc1ccc(-c2oc3ncnc(NCCN4CCOCC4)c3c2-c2ccc(OC)cc2)cc1	none (no result: TAAR1 antag, TAAR1 ag)
Cc1ccc(NC(=O)c2ccc3c(c2)N(CC(=O)NC(C)C)C(=O)C(C)(C)O3)cc1	none
Cc1ccc(S(=O)(=O)N2CCC[C@H]2C(=O)Nc2ccccc2C)cc1	OX1R antag-2 48 (no result: GPR7 antagonist)
CNc1ncnc2c1ncn2[C@H]1CN(Cc2ccncc2)C[C@@H](CO)O1	none (no result: GPR7 antagonist, CHO parental Ca, OX1R antag-1, OX1R antag-2)
N#CC1=C2SCC(O)(c3ccccc3)N2C(=O)CC1c1ccccc1 (stereo unspecified)	GPR7 antagonist 16.9
COc1ccc([N+](=O)[O-])cc1/C=N/NC(=O)Cc1ccccc1	none
Cc1ccc(C(=O)N/C(=C/c2ccc(-c3cc(C(F)(F)F)ccc3Cl)o2)C(=O)NCc2cccnc2)cc1	OX1R antag-2 36
COc1ccc(N=CC2=C(Nc3ccc(OC)cc3)c3c(C)nn(-c4ccccn4)c3CC2)cc1	CHO parental Ca 31 (no result: TAAR1 antag, TAAR1 ag)
COc1ccc(Cc2nnc(NC(=O)c3cccc([N+](=O)[O-])c3C)s2)cc1	TAAR1 ag 61
O=C(Nc1ccc(N2CCOCC2)c(Cl)c1)c1ccc(Br)o1	TAAR1 antag 60
Cc1cc(NC(=O)CCC(=O)N(Cc2ccco2)C(C(=O)NC2CCCCC2)c2ccccc2)no1 (stereo unspecified)	OX1R antag-2 53
Cc1cccc(C(=O)NC(NCc2ccco2)C(Cl)(Cl)Cl)c1 (stereo unspecified)	none
CC(C)c1[nH]nc2c1C(c1cccc(C(F)(F)F)c1)NC2=O (stereo unspecified)	none (no result: GPR7 antagonist, CHO parental Ca, OX1R antag-1, OX1R antag-2)
CC1CCC2(CC1)NC(=O)N(CC(=O)Nc1ccc3c(c1)CCC3)C2=O (stereo unspecified)	none
O=C(c1ccc(COc2ccc(Cl)cc2)o1)N1CCN(Cc2ccc3c(c2)OCO3)CC1	TAAR1 antag 52
CCCCN1C(=O)c2ccc(C(=O)Nc3cccc(C)c3C)cc2C1=O	none
Cc1ccnc(SCC(=O)Nc2sc3c(c2C#N)CCCC3)n1	CHO parental Ca 69, OX1R antag-1 74, OX1R antag-2 80
COc1cccc(/C=N/Nc2nc3ccccc3n3cnnc23)c1O	OX1R antag-2 67
CCc1ccc(/C=C/C(=O)C2C(=O)c3ccccc3C2=O)cc1	CHO parental Ca 34.8
COc1ccc(C(N)c2csc(Nc3nncc4ccccc34)n2)cc1 (stereo unspecified)	TAAR1 ag 42 (no result: GPR7 antagonist, CHO parental Ca, OX1R antag-1, OX1R antag-2)
Cn1cccc1CC(=O)N/N=C\c1c2ccccc2cc2ccccc12	OX1R antag-2 39
CC1(C)CC(N=C2C([N+](=O)[O-])=CC=C3C2=NC2(CCCCC2)N3O)CC(C)(C)N1	OX1R antag-2 74.2
Clc1ccc(Cn2ncc3c(N4CCN(c5ccccc5)CC4)ncnc32)cc1	TAAR1 antag 57 (no result: GPR7 antagonist, CHO parental Ca, OX1R antag-1, OX1R antag-2)
O=[N+]([O-])c1ccc(N2CCN(c3ccccc3)CC2)cc1	none
O=S(=O)(c1ccc(F)cc1)N1CCc2ccccc21	none
Cc1ccc(CN2CCSc3ccc(C(=O)N4CCOCC4)cc32)cc1	none (no result: TAAR1 antag, TAAR1 ag)
COc1ccc(-n2c(C)nc3c(cnn3-c3ccc(Cl)cc3)c2=O)cc1	CHO parental Ca 40
Cc1csc2nc(SCC(=O)Nc3ccccc3F)[nH]c(=O)c12	none
Cc1ccc(Cn2c(O)c(N=O)c3ccccc32)cc1	none
O=[N+]([O-])c1cc(Oc2cccnc2)cc([N+](=O)[O-])c1	OX1R antag-2 75
O=C(Nc1cccc2ccccc12)c1ccc([N+](=O)[O-])o1	none
O=C(Nc1ccccc1)N(CCCN1CCOCC1)Cc1cccs1	none
Cc1nc(SCC(=O)c2cc(C)n(C3CC3)c2C)c2ccccc2n1	none (no result: GPR7 antagonist, CHO parental Ca, OX1R antag-1, OX1R antag-2)
COc1ccc(OCC(=O)Nc2ccc(NC(=O)c3cccs3)c(OC)c2)cc1	none
Cc1cc(C)c(NC(=O)C2CCCN2CCOC(=O)c2ccccc2)c(C)c1 (stereo unspecified)	OX1R antag-2 73
Cc1ccc2c(c1)N(C(=O)CCC(=O)NC1CCC(C)CC1)CCO2 (stereo unspecified)	OX1R antag-2 42.9
CC(CC12CC3CC(CC(C3)C1)C2)NCc1ccccc1O (stereo unspecified)	TAAR1 ag 39
CS(=O)(=O)c1cccc(C(=O)N(CCc2ccccc2)Cc2cccs2)c1	TAAR1 ag 38
CCCC1=NN2C(=N)/C(=C\c3cc(C)n(-c4cc(C)cc(C)c4)c3C)C(=O)N=C2S1	TAAR1 antag 53.2, TAAR1 ag 41.8
O=C1N2CCSC2=NC1(Nc1nccs1)C(F)(F)F (stereo unspecified)	OX1R antag-2 48
COCCn1c(=O)sc2ccccc2c1=O	none
Cc1ccc2c(c1)nnn2C1CCN(S(=O)(=O)c2ccc(C(=O)N3C(C)CCCC3C)cc2)CC1 (stereo unspecified)	CHO parental Ca 56, OX1R antag-1 59
COc1ccc(CN2CCN(C(=O)c3ccc(S(=O)(=O)N4CCCCCC4)cc3)CC2)cc1	none (no result: GPR7 antagonist, CHO parental Ca, OX1R antag-1, OX1R antag-2)
O=C1C2CC=CCC2C(=O)N1c1ccc(NCCc2ccc(Cl)cc2)c([N+](=O)[O-])c1 (stereo unspecified)	none
CC(C)c1ccc(/C=C/C(=O)NC(=S)NN2CCOCC2)cc1	none (no result: CHO parental Ca, OX1R antag-1, OX1R antag-2)
O=C(Nc1nccs1)C1CCCN(S(=O)(=O)c2cccc3cccnc23)C1 (stereo unspecified)	TAAR1 antag 50, OX1R antag-2 43
COc1ccc(OC)c(NC(=O)c2ccc(-c3cccs3)cc2)c1	OX1R antag-2 55
O=C(CSCc1cccc(Br)c1)N/N=C/c1ccc2c(c1)OCO2	OX1R antag-2 63
CNC(=O)c1c(NC(=O)c2ccc(S(=O)(=O)N3CCCc4ccccc43)cc2)sc2c1CCN(C)C2	none
Cc1ccc(S(=O)(=O)N2CCSCCSCCSCCSCC2)cc1	none (no result: GPR7 antagonist, CHO parental Ca, OX1R antag-1, OX1R antag-2)
Cc1ccc(O)c(C(=O)c2cc(C#N)c(=O)n(-c3nccs3)c2)c1	TAAR1 ag 51
